Measured values gathered from unrelated publications.
Protocols differ between the studies behind these lines.
Matrix: plasma
Route: intravenous

Structure (SMILES)	host	dose	notes	Vd
C#Cc1cnc2nc(O)n(C(CC)CC)c2n1	Sprague-Dawley rat	1 mg/kg		0.8 L/kg
CCNC(=O)c1nc(-c2ccc3[nH]c(-c4nc(C)no4)cc3c2)c(C)[nH]1	Sprague-Dawley rat	1 mg/kg		1.3 L/kg
COc1cc(F)ccc1-c1ncnc(Nc2cccc(CS(N)(=O)=O)c2)n1	male Wistar rat			1.4 L/kg
COc1ccc2c(Cc3ccccc3F)c3n(c(=O)c2c1OC)CCc1cc2c(cc1-3)OCO2	rat	5 mg/kg		0.32 L/kg
CCCC[C@@H]1NC(=O)[C@H](Cc2ccc(O)cc2)NC(=O)[C@@H]2CCCN2C(=O)[C@H](CC(=O)O)NC(=O)[C@H](C)NC(=O)[C@H](Cc2ccccc2)NC(=O)[C@@H]2CSCCC(=O)N3CN(CN(C3)C(=O)CCSC[C@@H](C(=O)N[C@@H](CNC(=O)CCOCCOCCOCCOCCOCCOCCOCCOCCOCCOCCOCCOCCn3cc(CCC(=O)NCCC(=O)N(C)CC(=O)N(C)CC(=O)N(C)CC(=O)N(C)CC(=O)N(C)CC(=O)N(C)CC(=O)N(C)CC(=O)N(C)CC(=O)N(C)CC(=O)N(C)CC(=O)N[C@H]4CSCCC(=O)N5CN6CN(C5)C(=O)CCSC[C@H](NC(=O)[C@@H](CC(=O)O)NC(=O)[C@H](Cc5cccc7ccccc57)NC(=O)[C@@H]5CCCN5C4=O)C(=O)N[C@@H](CCSC)C(=O)N[C@@H](CCCCNC(=N)N)C(=O)N[C@@H](CC(=O)O)C(=O)N[C@@H](Cc4c[nH]c5ccccc45)C(=O)N[C@@H](CO)C(=O)N[C@@H]([C@@H](C)O)C(=O)N4CCC[C@H]4C(=O)N4C[C@H](O)C[C@H]4C(=O)N[C@@H](Cc4c[nH]c5ccccc45)C(=O)N[C@H](C(N)=O)CSCCC6=O)nn3)C(N)=O)NC1=O)C(=O)CCSC[C@H](NC(C)=O)C(=O)N[C@@H](CC(C)(C)C)C(=O)N1CCC[C@H]1C(=O)N[C@@H](CCC(=O)O)C(=O)N[C@H](C)C(=O)N1CCC[C@H]1C(=O)N[C@@H](Cc1ccc(O)cc1)C(=O)N2	rat	2 mg/kg		0.46 L/kg
CN1CCC(c2ccccc2CC(C)(C)Nc2nc(N3CCOCC3)nc(-n3c(C(F)F)nc4ccccc43)n2)CC1	rat	5 mg/kg	single dose	23.7 L/kg
Oc1c(-n2ccnn2)cnn1-c1cc(N2CCOCC2)ncn1	male rat	5 mg/kg		0.62 L/kg
CCCC[C@@H]1NC(=O)[C@H](Cc2ccc(O)cc2)NC(=O)[C@@H]2CCCN2C(=O)[C@H](CC(=O)O)NC(=O)[C@H](C)NC(=O)[C@H](Cc2ccccc2)NC(=O)[C@@H]2CSCCC(=O)N3CN(CN(C3)C(=O)CCSC[C@@H](C(=O)N[C@@H](C)C(N)=O)NC1=O)C(=O)CCSC[C@H](NC(C)=O)C(=O)N[C@@H](CC(C)(C)C)C(=O)N1CCC[C@H]1C(=O)N[C@@H](CCC(=O)O)C(=O)N[C@H](CCCCNC(=O)CCc1cn(CCOCCOCCOCCOCCOCCOCCOCCOCCOCCOCCNC(=O)c3cc(C(=O)NCCOCCOCCOCCOCCOCCOCCOCCOCCOCCOCCn4cc(CCC(=O)NCCCC[C@H]5NC(=O)[C@H](CCC(=O)O)NC(=O)[C@@H]6CCCN6C(=O)[C@H](CC(C)(C)C)NC(=O)[C@@H](NC(C)=O)CSCCC(=O)N6CN7CN(C6)C(=O)CCSC[C@H](NC(=O)[C@H](Cc6ccc(O)cc6)NC(=O)[C@@H]6CCCN6C5=O)C(=O)N[C@@H](Cc5ccccc5)C(=O)N[C@@H](C)C(=O)N[C@@H](CC(=O)O)C(=O)N5CCC[C@H]5C(=O)N[C@@H](Cc5ccc(O)cc5)C(=O)N[C@@H](CCCC)C(=O)N[C@H](C(=O)N[C@@H](C)C(N)=O)CSCCC7=O)nn4)cc(C(=O)NCCOCCOCCOCCOCCOCCOCCOCCOCCOCCOCCn4cc(CCC(=O)N[C@H]5CSCCC(=O)N6CN7CN(C6)C(=O)CCSC[C@H](NC(=O)[C@@H](CC(=O)O)NC(=O)[C@H](Cc6cccc8ccccc68)NC(=O)[C@@H]6CCCN6C5=O)C(=O)N[C@@H](CCSC)C(=O)N[C@@H](CCCCNC(=N)N)C(=O)N[C@@H](CC(=O)O)C(=O)N[C@@H](Cc5c[nH]c6ccccc56)C(=O)N[C@@H](CO)C(=O)N[C@@H]([C@@H](C)O)C(=O)N5CCC[C@H]5C(=O)N5C[C@H](O)C[C@H]5C(=O)N[C@@H](Cc5c[nH]c6ccccc56)C(=O)N[C@H](C(N)=O)CSCCC7=O)nn4)c3)nn1)C(=O)N1CCC[C@H]1C(=O)N[C@@H](Cc1ccc(O)cc1)C(=O)N2	rat	2 mg/kg		1 L/kg
O=C(Nc1cc(F)c(F)c(F)c1)c1ccc(F)c(S(=O)(=O)NCc2cccc(B(O)O)c2)c1	male Sprague-Dawley rat	2 mg/kg		11 L/kg
CCc1cc(OC)c2nccc(N3CCc4c(cc(Cn5ccnc5)cc4-c4cn(C)nc4C(F)(F)F)C3=O)c2c1	male Sprague-Dawley rat	3 mg/kg		3.1 L/kg
CN1CCC(COc2cnc(-c3cccc(Cn4nc(-c5cccc(C#N)c5)ccc4=O)c3)nc2)CC1	male Sprague-Dawley rat	1 mg/kg		19 L/kg
O=C(c1cc(Cc2n[nH]c(=O)c3ccccc23)ccc1F)N1CCN(C(=O)C2CC2)CC1	female Sprague-Dawley rat			0.201 L
